Source: ChEMBL document CHEMBL1649514, “AmpDI is involved in expression of the chromosomal L1 and L2 beta-lactamases of Stenotrophomonas maltophilia” (2009)
≈ marks a conversion by molar mass, not a printed value.

Columns and labels:
Type in all cases: functional
[1] = test system: Stenotrophomonas maltophilia; assay: Antimicrobial activity against ampD2-deficient Stenotrophomonas maltophilia KJ by twofold serial agar dilution method
Outline: (§1)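 MICs by standard twofold serial agar dilution following CLSI guidelines, done in triplicate. Strains were wild-type clinical isolate KJ, which produces L1 and L2 β-lactamases, and its isogenic ampDI, ampDII and ampDI/ampDII deletion mutants. For cefepime, imipenem and meropenem, MICs were instead read from Etest strips per the manufacturer's instructions.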

[2] = test system: Stenotrophomonas maltophilia; assay: Antimicrobial activity against ampD1-deficient Stenotrophomonas maltophilia KJ by twofold serial agar dilution method; outline: as §1
[3] = test system: Stenotrophomonas maltophilia; assay: Antimicrobial activity against Stenotrophomonas maltophilia KJ by twofold serial agar dilution method; outline: as §1
[4] = test system: Stenotrophomonas maltophilia; assay: Antimicrobial activity against ampD1-, ampD2-deficient Stenotrophomonas maltophilia KJ by twofold serial agar dilution method; outline: as §1

Row | Structure (SMILES) | MIC [1] [µg/mL] | MIC [2] [µg/mL] | MIC [3] [µg/mL] | MIC [4] [µg/mL]
1 | C[C@H]1[C@H](NC(=O)/C(=N\OC(C)(C)C(=O)O)c2csc(N)n2)C(=O)N1S(=O)(=O)O [AZTREONAM] | > 2050 | > 2050 | > 2050 | > 2050
2 | CC1(C)S[C@@H]2[C@H](NC(=O)C(C(=O)O)c3ccccc3)C(=O)N2[C@H]1C(=O)O (stereo partly specified) [CARBENICILLIN] | 1020 (≈ 2710 µM) | 1020 (≈ 2710 µM) | 1020 (≈ 2710 µM) | 1020 (≈ 2710 µM)
3 | CO[C@@]1(NC(=O)Cc2cccs2)C(=O)N2C(C(=O)O)=C(COC(N)=O)CS[C@@H]21 [CEFOXITIN] | 1020 (≈ 2400 µM) | 1020 (≈ 2400 µM) | 1020 (≈ 2400 µM) | 1020 (≈ 2400 µM)
4 | C[C@@H](O)[C@H]1C(=O)N2C(C(=O)O)=C(S[C@@H]3CN[C@H](C(=O)N(C)C)C3)[C@H](C)[C@H]12 [MEROPENEM] | > 32 | > 32 | > 32 | > 32
5 | CCN1CCN(C(=O)N[C@@H](C(=O)N[C@@H]2C(=O)N3[C@@H]2SC(C)(C)[C@@H]3C(=O)O)c2ccccc2)C(=O)C1=O [PIPERACILLIN] | 1020 (≈ 1980 µM) | 1020 (≈ 1980 µM) | 1020 (≈ 1980 µM) | 1020 (≈ 1980 µM)

The remaining lines, values ahead:

Row | MIC [1] [µg/mL] | MIC [2] [µg/mL] | MIC [3] [µg/mL] | MIC [4] [µg/mL] | Structure (SMILES)
6 | 64 (≈ 133 µM) | 96 (≈ 200 µM) | 64 (≈ 133 µM) | 96 (≈ 200 µM) | CO/N=C(\C(=O)N[C@@H]1C(=O)N2C(C(=O)[O-])=C(C[N+]3(C)CCCC3)CS[C@H]12)c1csc(N)n1 [CEFEPIME]
7 | 256 (≈ 462 µM) | 256 (≈ 462 µM) | 256 (≈ 462 µM) | 256 (≈ 462 µM) | CO/N=C(\C(=O)N[C@@H]1C(=O)N2C(C(=O)O)=C(CSc3nc(=O)c(O)nn3C)CS[C@H]12)c1csc(N)n1 [CEFTRIAXONE]
8 | 2050 (≈ 4830 µM) | 2050 (≈ 4830 µM) | 2050 (≈ 4830 µM) | 2050 (≈ 4830 µM) | CO/N=C(\C(=O)N[C@@H]1C(=O)N2C(C(=O)O)=C(COC(N)=O)CS[C@H]12)c1ccco1 [CEFUROXIME]
9 | > 32 | > 32 | > 32 | > 32 | C[C@@H](O)[C@H]1C(=O)N2C(C(=O)O)=C(SCCNC=N)C[C@H]12 [IMIPENEM ANHYDROUS]
